Data taken from ChEMBL document CHEMBL4477178, “Biflorin, Isolated from the Flower Buds of Syzygium aromaticum L., Suppresses LPS-Induced Inflammatory Mediators via STAT1 Inactivation in Macrophages and Protects Mice from Endotoxin Shock” (J Nat Prod, 2016).
Active and inactive are the calls of the source. The calls are words filed in the database; no cut-off is given here.

Experiments:
[1] = target: Signal transducer and activator of transcription 3 (Mus musculus) (UniProt P42227); assay: Inhibition of LPS-induced STAT3 phosphorylation at Y705 in mouse RAW264.7 cells at 15 to 60 uM preincubated for 1 hr followed by LPS challenge for 120 mins by Western blot analysis; assay type: cell-based
How it was run: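 RAW 264.7 pretreated 1 h at 15, 30 or 60 μM, then LPS 10 ng/mL: 120 min for p-STAT1 Y701, 15 min for p-STAT1 S727, 120 min for p-STAT3 Y705. Western blot with phospho-specific and total STAT1/STAT3 antibodies, β-actin control; three independent experiments.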

Rattus norvegicus [2] = assay: Antiinflammatory activity in Sprague-Dawley rat assessed as inhibition of croton oil-induced ear edema at 5 mg/kg, ip administered 1 hr before croton oil challenge measured after 3 hrs post challenge relative to control; assay type: functional
How it was run: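 Male SD rats given compound i.p. (5, 10 or 15 mg/kg) 1 h before topical croton oil (5% in 100 μL acetone) on the inner right ear; the left ear received acetone alone. After 3 h, rats were killed and 6 mm ear punches were taken and measured for thickness. Inhibition calculated relative to the croton-oil-only group; seven rats per group.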

RAW264.7 [3] = assay: Cytotoxicity against mouse RAW264.7 cells assessed as cell viability at 60 uM after 24 hrs by MTT assay in presence of LPS; assay type: cell-based; conditions: raw264.7, 24 h
How it was run: (§1)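 RAW 264.7 seeded at 1 × 10^5 cells/mL, grown overnight, exposed 24 h with or without LPS; MTT (5 mg/mL stock in PBS) added 4 h at 37 °C, formazan dissolved in DMSO, absorbance at 540 nm.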

RAW264.7 [4] = assay: Antiinflammatory activity in mouse RAW264.7 cells assessed as inhibition of LPS-induced iNOS mRNA expression at 60 uM after 2 to 12 hrs by qRT-PCR method; assay type: functional, cell-based
How it was run: (§2)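 RAW 264.7 stimulated with LPS 10 ng/mL with or without 60 μM for 2, 4, 6 and 12 h. Total RNA (1 μg) reverse-transcribed with MuLV RT and random primer; SYBR green real-time qPCR with gene-specific primers, triplicate Ct normalized to β-actin. Mean ± SD, three independent experiments.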

Rattus norvegicus [5] = assay: Antiinflammatory activity in Sprague-Dawley rat assessed as reduction in carrageenan induced paw edema at 10 mg/kg, ip administered 1 hr before carrageenan challenge measured at 3 hrs post challenge relative to control; assay type: functional
How it was run: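 SD rats given compound i.p. (5, 10 or 15 mg/kg) 1 h before subplantar injection of 1% carrageenan in saline (0.1 mL) into the right hind paw. Paw volume measured by plethysmometer at 1, 3 and 5 h. Edema compared with the carrageenan-only group; seven rats per group.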

Peritoneal macrophage = assay: Antiinflammatory activity in C57BL/6 mouse peritoneal macrophages assessed as inhibition of LPS-induced nitric oxide production at 60 uM preincubated for 1 hr followed by LPS challenge for 48 hrs by Griess assay; assay type: functional; conditions: C57BL/6, Peritoneal macrophage
How it was run: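 Thioglycolate-elicited C57BL/6 mouse peritoneal macrophages, plated at 5 × 10^5 cells/mL and incubated overnight. Compound given at 15, 30 or 60 μM for 1 h, then LPS 10 μg/mL. Medium mixed 1:1 with Griess reagent for 10 min at room temperature, absorbance read at 540 nm, nitrite quantified against a NaNO2 standard. L-NIL 20 μM as positive control; three independent experiments.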

RAW264.7 [6] = assay: Antiinflammatory activity in mouse RAW264.7 cells assessed as inhibition of LPS-induced IL-6 production at 60 uM preincubated for 1 hr followed by LPS challenge for 24 hrs by ELISA method; assay type: functional
How it was run: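 RAW 264.7 cells in DMEM with 10% FBS, plated at 2 × 10^5 cells/mL and incubated overnight. Pretreated with compound (15, 30 or 60 μM) for 1 h, then LPS 10 ng/mL for 24 h. PGE2 measured by competitive colorimetric ELISA, TNF-α and IL-6 by ELISA, in diluted medium. NS-398 3 μM as positive control for PGE2. Mean ± SD, three independent experiments; IC50 given for PGE2.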

Mus musculus [7] = assay: Inhibition of LPS-induced TNF-alpha mRNA expression in C57BL/6 mouse liver at 10 mg/kg, ip pretreated for 1 hr followed by LPS challenge for 6 hrs by qRT-PCR method; assay type: functional, organism-based
How it was run: (§3)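 Male C57BL/6 mice given 10 mg/kg i.p. or vehicle 1 h before LPS (Salmonella enterica, 25 mg/kg i.p.); liver collected 6 h after LPS, frozen at −80 °C. Liver mRNA by SYBR qRT-PCR normalized to β-actin; protein by Western blot for p-STAT1 (Y701, S727). Eight mice per group; mean ± SD.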

Mus musculus [8] = assay: In vivo inhibition of LPS-induced STAT1 phosphorylation at S727 in C57BL/6 mouse liver at 10 mg/kg, ip pretreated for 1 hr followed by LPS challenge for 6 hrs by Western blot analysis; assay type: functional, organism-based; how it was run: as §3
[9] = target: Transcription factor Jun (Mus musculus) (UniProt P05627); assay: Inhibition of LPS-induced AP-1 activity in mouse RAW264.7 cells at 15 to 60 uM preincubated for 1 hr followed by LPS challenge for 12 hrs by luciferase reporter gene assay; assay type: cell-based
[10] = Cytotoxicity against C57BL/6 mouse peritoneal macrophages assessed as cell viability at 60 uM after 24 hrs by MTT assay; assay type: cell-based, Peritoneal macrophage; conditions: read-out: Activity
How it was run: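 Peritoneal macrophages from thioglycolate-elicited C57BL/6 male mice (harvested by lavage after 4 days, cultured in DMEM/10% FBS) exposed 24 h up to 60 μM; viability by MTT assay.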

RAW264.7 [11] = assay: Antiinflammatory activity in mouse RAW264.7 cells assessed as inhibition of LPS-induced IL-6 mRNA expression at 60 uM after 2 to 12 hrs by qRT-PCR method; assay type: functional, cell-based; how it was run: as §2
Rattus norvegicus [12] = assay: Antiinflammatory activity in Sprague-Dawley rat assessed as inhibition of croton oil-induced ear edema at 10 mg/kg, ip administered 1 hr before croton oil challenge measured after 3 hrs by hematoxylin and eosin staining based assay; assay type: functional, organism-based
How it was run: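 SD male rats dosed i.p. (10 mg/kg) 1 h before topical croton oil (5% in acetone) on inner right ear; left ear got acetone only. At 3 h rats sacrificed, 6 mm ear punches taken, fixed in 4% paraformaldehyde overnight, paraffin-embedded, H&E-stained for edema and inflammatory cell infiltrate; seven animals per group.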

RAW264.7 [13] = assay: Antiinflammatory activity in mouse RAW264.7 cells assessed as inhibition of LPS-induced COX-2 promoter activity at 60 uM preincubated for 1 hr followed by LPS challenge for 6 to 12 hrs by reporter gene assay; assay type: functional, cell-based
How it was run: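 RAW 264.7 transiently cotransfected with promoter-luciferase construct (pGL3-iNOS, pGL3-COX-2 or pTNF-α-luc) plus phRL-TK internal control; 6 h after transfection pretreated 1 h with 60 μM, then LPS 10 ng/mL for 6 or 12 h. Cells washed in cold PBS, lysed, luciferase read. Mean ± SD, three independent experiments.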

RAW264.7 [14] = assay: Cytotoxicity against mouse RAW264.7 cells assessed as cell viability at 60 uM after 24 hrs by MTT assay in absence of LPS; assay type: cell-based; conditions: raw264.7, 24 h; how it was run: as §1

Sequence of Signal transducer and activator of transcription 3 (Mus musculus) (P42227 whole entry): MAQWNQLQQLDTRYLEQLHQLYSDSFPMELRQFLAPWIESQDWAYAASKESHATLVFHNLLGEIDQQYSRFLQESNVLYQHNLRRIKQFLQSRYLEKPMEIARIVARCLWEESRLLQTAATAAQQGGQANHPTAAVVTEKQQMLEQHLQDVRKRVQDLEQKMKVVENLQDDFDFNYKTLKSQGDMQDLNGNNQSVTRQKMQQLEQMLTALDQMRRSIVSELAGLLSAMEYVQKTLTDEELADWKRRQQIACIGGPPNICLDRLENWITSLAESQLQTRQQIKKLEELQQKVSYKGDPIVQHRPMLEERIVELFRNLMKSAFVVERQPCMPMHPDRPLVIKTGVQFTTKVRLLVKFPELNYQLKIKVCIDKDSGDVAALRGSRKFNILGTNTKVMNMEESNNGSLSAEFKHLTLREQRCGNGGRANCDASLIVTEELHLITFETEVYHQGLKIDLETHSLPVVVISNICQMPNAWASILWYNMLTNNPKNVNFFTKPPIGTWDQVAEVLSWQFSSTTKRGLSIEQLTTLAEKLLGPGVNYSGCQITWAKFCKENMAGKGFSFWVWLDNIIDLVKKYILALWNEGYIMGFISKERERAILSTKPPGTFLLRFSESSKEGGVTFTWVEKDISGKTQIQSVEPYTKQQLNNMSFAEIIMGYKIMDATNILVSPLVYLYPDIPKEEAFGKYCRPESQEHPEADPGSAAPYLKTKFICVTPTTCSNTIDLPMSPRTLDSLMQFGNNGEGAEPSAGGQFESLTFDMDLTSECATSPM
Sequence of Transcription factor Jun (Mus musculus) (P05627 whole entry): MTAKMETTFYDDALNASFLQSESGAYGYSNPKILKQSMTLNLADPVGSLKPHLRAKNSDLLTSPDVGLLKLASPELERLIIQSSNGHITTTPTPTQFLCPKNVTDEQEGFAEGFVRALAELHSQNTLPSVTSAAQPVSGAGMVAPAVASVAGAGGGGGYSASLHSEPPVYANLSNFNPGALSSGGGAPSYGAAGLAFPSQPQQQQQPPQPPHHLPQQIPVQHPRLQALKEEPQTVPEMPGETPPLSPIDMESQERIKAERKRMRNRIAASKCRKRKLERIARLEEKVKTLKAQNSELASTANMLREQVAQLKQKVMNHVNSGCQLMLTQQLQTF

For `Cc1cc(=O)c2c(O)c([C@@H]3O[C@H](CO)[C@@H](O)[C@H](O)[C@H]3O)c(O)cc2o1` [BIFLORIN], the inhibition [1] was “Active”, the inhibition in vivo at 5 mg/kg (Rattus norvegicus [2]) was 33.4% and the Activity (RAW264.7 [3]) was “Non-Toxic”. For the same compound, the inhibition (RAW264.7 [4]) was “Active”, the inhibition in vivo at 10 mg/kg (Rattus norvegicus [5]) was 48% and the inhibition at 60 µM (Peritoneal macrophage) was 55.9%. For the same compound, the inhibition at 60 µM (RAW264.7 [6]) was 51.3%, the inhibition (Mus musculus [7]) was “Active” and the inhibition (Mus musculus [8]) was “Active”. The inhibition [9] was “inactive”, the viability at 24 h, 60 µM [10] was 90.4% and the inhibition (RAW264.7 [11]) was “Active”. The inhibition (Rattus norvegicus [12]) was “Active”, the inhibition (RAW264.7 [13]) was “Active” and the Activity (RAW264.7 [14]) was “Non-Toxic”.
